In the library only some 2.7% were active in any assay of this set; here they are far more common.
ABHD4 inh: ABHD4 inhibitors, primary screen, biochemical, fluorescence polarization, mouse; (Lyso)-N-acylphosphatidylethanolamine lipase (Mus musculus), Q8VD66; purified mABHD4, FP-Rh probe fluorescence polarization; inhibition, % at 8.92 µM; 370,000 tested, 0.54% active; AID 720543, 2013;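 active means inhibition exceeding the mean over every tested compound plus 3 SD, cut at about 30% in these data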;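 further: 0% = plate median of compound wells and 100% = S159A mutant with DMSO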
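System: mouse ABHD4 enzyme, wild type / Medium: HEPES pH 7.0, NaCl, Pluronic buffer / Reagent: FP-Rh activity-based fluorescent probe / Control set: S159A mutant high control, sample median low control / Detection: fluorescence polarization with parallel and perpendicular emission, 525/598 nm / Schedule: 45 min + 60 min at 25 °C / Compound dosing: 8.92 µM, single dose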
SIAE primary: human SIAE inhibitors, primary screen, biochemical, fluorescence polarization, FP-Rh probe, 1536-well HTS; Sialate O-acetylesterase (Homo sapiens), Q9HAT2; SIAE FP-Rh probe binding; inhibition, % at 9.66 µM; 370,000 tested, 0.69% active; AID 1053197, 2014;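 active means inhibition above a cutoff: mean of compounds within the control limits plus 3 SD of those, cut at about 17% in these data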;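 further: 0% = plate median of compound wells and 100% = probe without SIAE protein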
HTRA1 inh: HTRA1 serine protease inhibitors, primary screen, biochemical, fluorescence polarization, HTS; Q92743; recombinant HTRA1, FP-rhodamine activity-based probe; inhibition, % at 5.96 µM; 340,000 tested, 0.5% active; AID 504803, 2011; in the data active means inhibition above about 36%;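 further: 0% = enzyme with DMSO and 100% = wells lacking enzyme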
Target sequence (Q92743 whole entry, looked up): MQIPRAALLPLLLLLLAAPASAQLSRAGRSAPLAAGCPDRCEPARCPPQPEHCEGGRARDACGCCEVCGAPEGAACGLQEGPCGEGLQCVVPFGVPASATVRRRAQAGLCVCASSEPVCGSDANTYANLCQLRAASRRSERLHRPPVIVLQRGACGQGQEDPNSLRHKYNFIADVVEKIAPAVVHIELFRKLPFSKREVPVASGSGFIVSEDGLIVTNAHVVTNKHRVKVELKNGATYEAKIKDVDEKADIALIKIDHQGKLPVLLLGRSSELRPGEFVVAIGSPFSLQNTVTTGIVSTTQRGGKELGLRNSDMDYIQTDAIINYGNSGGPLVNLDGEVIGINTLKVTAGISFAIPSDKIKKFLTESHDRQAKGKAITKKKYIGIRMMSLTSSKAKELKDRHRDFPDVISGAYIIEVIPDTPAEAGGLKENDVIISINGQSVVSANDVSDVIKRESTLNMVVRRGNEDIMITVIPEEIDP
TCR CD3 inh: inhibitors of human TCR-CD3 interaction, primary screen, biochemical, fluorescence, TAMRA-labeled TCR probe. T-cell receptor (TCR). inhibition, % at 9.4 µM. 360,000 tested, 0.37% active; in the data active means inhibition above about 19%;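 further: recombinant mutant TCR 2C K166C tagged with TAMRA read by polarization; 0% = receptor in buffer alone and 100% = receptor with positive control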
PRMT1 FP inh: PRMT1 methyltransferase inhibitors, primary screen, biochemical, fluorescence polarization; 370,000 tested, 1.3% active; recombinant PRMT1, activity-based probe fluorescence polarization; Protein arginine N-methyltransferase 1 (Homo sapiens), Q99873; inhibition, % at 2.79 µM;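 active means inhibition above about 21% made by adding two undisclosed values, limit read from the data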
SIAE confirm: human SIAE inhibitors, retest, confirmation, biochemical, fluorescence polarization, FP-Rh probe, triplicate | SIAE FP-Rh activity-based probe | 2,300 tested, 13% active | inhibition, % at 9.66 µM | shares compounds with SIAE primary;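 active means mean inhibition of the replicates above the hit cutoff set in the primary screen, cut at about 17% in these data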;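 further: 0% = SIAE with DMSO and probe and 100% = probe without SIAE; inhibitors lower polarization as more probe stays unbound to SIAE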
An asterisk follows results filed as active; x = not tested or not shown.

SMILES	ABHD4 inh	SIAE primary	HTRA1 inh	TCR CD3 inh	PRMT1 FP inh	SIAE confirm
CC(=O)c1ccc(NC(=S)NC(=O)/C=C/c2ccco2)cc1	15.1	6.3	-5.4	8.2	11.2	x
NC(=S)N=Nc1c(O)[nH]c2ccc(F)cc12	9.0	-4.4	6.7	-2.5	7.8	x
Cc1cccc(NS(=O)(=O)c2ccc(C(=O)N3CCCCCC3)cc2)c1C	3.7	-4.5	-10.8	4.7	-0.2	x
Cc1ccc(S(=O)(=O)N2C[C@H]3[C@H]4C(=O)N(Cc5ccccc5)C(=O)[C@H]4CC(=O)[C@H]3[C@@H]2c2ccccc2)cc1	-3.5	-0.8	x	-4.0	0.8	x
COc1ccc(NC(=O)CN2CCc3ccccc3C2)c([N+](=O)[O-])c1	-1.1	6.9	-3.2	-0.3	0.5	x
COc1cc(OC)c(NC(=O)c2ccccc2F)cc1Cl	1.7	-1.8	-0.7	5.0	0.1	x
CCCCN(C(=O)c1cc(Cl)nc2ccccc12)c1c(N)n(CCCC)c(=O)[nH]c1=O	2.8	-0.7	-3.4	3.5	-3.0	x
Cc1cn([C@H]2C[C@H](O)[C@@H](CCC(=O)NCCc3ccc4ccccc4c3)O2)c(=O)[nH]c1=O	3.1	-3.0	x	4.5	-3.7	x
Cc1ccc(C(=O)NCCc2n[nH]c(=S)n2C)cc1	-1.2	1.2	-2.6	-1.8	2.4	x
CCCn1ncc([C@@H]2C[C@H]3CN(Cc4cccc(Cl)c4)C(=O)[C@]34CCCN24)c1C	-1.2	18.2*	4.6	14.1	-4.9	-3.9
COc1ccccc1NCC(=O)N/N=C/c1c(O)ccc2ccccc12	17.4	17.9*	27.3	-1.2	7.7	0.0
Cc1cccc(NC(=O)C2CCCN2S(=O)(=O)c2cccnc2)c1C (stereo not given)	6.8	-5.5	x	x	4.2	x
O=C(Oc1cccc2c(O)cccc12)c1ccco1	23.6	17.8*	24.2	3.0	6.9	-1.9
COc1ccc(NS(=O)(=O)c2cc(NC(=O)c3cccs3)ccc2N2CCCC2)cc1	-13.3	26.0*	-26.1	1.5	-2.6	-31.1
NC(=O)C1CCN(c2ncc(Br)s2)CC1	27.1	21.3*	x	x	21.6*	3.6
COc1cc(OC)c(NC(=O)CC2SC(N)=NC2=O)cc1Cl (stereo not given)	0.7	-3.8	3.7	-1.1	2.2	x
CCCCC(CCC(=O)O)(C(=O)OCC)c1csc(Nc2ccccc2)n1 (stereo not given)	x	x	0.7	x	x	x
Cc1ccc(NC(=O)Cn2c(CCC(=O)O)ccc2-c2cccs2)cc1Cl	-2.0	126.1*	-24.3	-3.8	4.1	1.4
Cc1sc(NC(=O)c2ccccc2)c(C(=O)NC(C)C)c1C	0.4	2.1	-1.9	1.3	-1.0	x
COc1ccc(NC(=O)CN(C)C(=O)CCSc2ccc(F)cc2)cc1	-3.5	18.6*	-2.2	-0.7	0.7	0.9
CCOCCCNCC(=O)N1CCN(S(=O)(=O)c2ccc(C)cc2)CC1	-2.4	17.2*	5.8	-2.1	-2.1	-0.6
COc1ccc(/C=N/NC(=S)NCCc2ccccc2)cc1	-9.7	6.1	-39.5	9.3	2.6	x
COc1ccc(-c2ccc(/C=C(\NC(=O)c3ccccc3)C(=O)N3CCOCC3)o2)cc1	8.9	17.1*	3.7	-8.1	3.0	-0.7
CCN(CC)C1=NC=CC(c2ccccc2)=CC1C (stereo not given)	-7.1	28.5*	2.3	-4.7	-2.3	-3.3
Cc1ccc(-n2c(CNc3ccc(F)cc3)nnc2SCC(=O)O)cc1	2.4	19.6*	x	4.2	-0.9	4.3
SMILES	ABHD4 inh	SIAE primary	HTRA1 inh	TCR CD3 inh	PRMT1 FP inh	SIAE confirm
CCOC(=O)C1=C(c2ccccc2)OC(N)=C(C#N)C1c1ccc(Cl)s1 (stereo not given)	-7.6	-1.6	-35.8	-3.1	1.5	x
C[C@@H](NC(=O)c1ccc(C#Cc2cccc(F)c2)cn1)C(C)(C)O	5.0	7.0	x	x	-1.1	x
CN1C(=O)C(=C2CCCCCC2)SC1=S	-3.1	-1.9	-5.1	-7.5	11.6	x
CCOC(=O)[C@@]12CCCC=C1N(CCc1ccc(Cl)cc1)C(=O)[C@H]2CC(=O)NCC12CC3CC(CC(C3)C1)C2	5.2	-4.8	x	x	1.7	x
O=C(Oc1ccc2ccc(=O)oc2c1)C1CCCCC1	4.6	38.2*	2.8	1.8	-0.7	33.6*
S=c1[nH]nc(COc2ccccc2)n1/N=C/c1ccc(Cl)c(Cl)c1	-3.1	1.3	-17.1	2.7	1.5	x
C/C(=N\NC(=O)Cc1csc(N2CCOCC2)n1)c1ccccc1	1.6	20.8*	-1.9	-12.1	3.0	-1.0
COC(=O)C1CCN(C(=O)COC(=O)c2ccc(OC)c(S(=O)(=O)N3CCCc4ccccc43)c2)CC1	5.5	20.6*	-4.6	0.1	0.1	-2.5
CCOC(=O)c1[nH]c(=S)n(Cc2ccccc2)c1C(=O)OCC	1.7	5.5	9.1	3.4	7.1	x
CN(/N=C/c1ccc(O)cc1O)c1nc(-c2ccccc2)cc(-c2ccccc2)n1	0.6	19.9*	18.3	-5.1	0.0	5.8
COc1ccc(-c2cc(C(=O)NN=Cc3ccccc3[N+](=O)[O-])[nH]n2)cc1	-8.9	-2.7	x	x	5.7	x
O=C(N[C@@H](Cc1cccnc1)C(=O)N1CCC[C@H]1C(=O)NC1CCCC1)c1ccccc1	2.0	0.2	x	-3.3	-1.6	x
Cc1ccc(NCC(=O)c2ccccc2)cc1Cl	-1.3	-0.1	1.9	2.6	1.4	x
O=C(N/N=C/C=C\c1ccccc1[N+](=O)[O-])c1ccncc1	5.0	-6.9	2.1	-4.2	0.7	x
Cc1cnc(CN(C)C(=O)c2ccc3oc(Cc4ccc(Cl)cc4)nc3c2)[nH]1	3.1	17.6*	0.6	1.1	-2.8	0.3
CCOc1cccc(C(=O)Nc2ccc(N(CC)CC)cc2)c1	-1.0	7.3	4.1	0.4	4.3	x
CCOC(=O)c1c(C)oc2c1c(C=NCC1CCCO1)c(O)c1ccccc12 (stereo not given)	20.9	7.7	7.8	-7.0	18.5	x
CCN(CC)S(=O)(=O)c1cccc(C(=O)N/N=C/c2cccc(O)c2O)c1	15.5	27.2*	14.4	8.6	10.0	-7.2
CCCOc1ccc(C(=O)N/N=C/c2c[nH]c3ccc(Br)cc23)cc1	-7.0	19.4*	1.4	0.0	3.7	-12.2
COc1ccc(OC)c(Nc2nc(NCc3ccco3)c3ccccc3n2)c1	15.0	17.7*	23.0	6.3	-0.5	10.5
O=C(N1CCCC1)n1c(Cc2ccccc2)nc2ccccc21	-1.0	19.3*	-4.0	-1.6	-2.9	1.8
Oc1ccc(Br)cc1/C=N/NC(=S)NCCc1ccccc1	-5.0	18.0*	21.8	9.1	-1.0	9.6
COc1ccc(-n2nnc3c(=O)n(C/C=C/c4ccccc4)cnc32)cc1	4.2	20.6*	0.6	-6.6	-2.1	-3.4
COCc1cc(CN2CCCC2)c(O)c2ncccc12	9.5	4.3	18.3	3.0	0.0	x
Cc1cccc(C(=O)Nc2cc(S(=O)(=O)N3CCOCC3)ccc2N2CCCCC2)c1	-7.8	-5.3	-38.6	6.0	0.7	x
CCn1c(CO)nc2c1c(=O)[nH]c(=O)n2Cc1ccccc1	0.2	19.6*	4.4	-0.5	-4.0	-2.2
